According to ChEMBL document CHEMBL4266052, “Evaluation of Inhibitory Activities of UK-2A, an Antimycin-Type Antibiotic, and Its Synthetic Analogues against the Production of Anti-inflammatory Cytokine IL-4” (J Nat Prod, 2018):
Calls of active or inactive are those of the source. No cut-off for these calls is given here.

Columns and labels:
RBL-2H3 [1] = assay: Cytotoxicity against rat RBL2H3 cells assessed as inhibition of cell proliferation up to 4000 nM after 24 hrs by CCK8 assay; type: cell-based; conditions: rbl-2h3, 24 h
How it was run: (§1)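 RBL-2H3 cells seeded 10^5/well, 12 h at 37 °C, 5% CO2, then exposed to drug in DMEM for 24 h at 37 °C; medium replaced with serum-containing medium, CCK-8 (WST-8) added, absorbance at 450 nm after 1 h. Relative viability vs control, n = 4, Student's t-test p < 0.05.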

RBL-2H3 [2] = assay: Anti-inflammatory activity in DNP-IgE-stimulated rat RBL2H3 cells assessed as reduction of IL4 secretion pretreated for 10 mins followed by DNP-HSA stimulation measured after 1 hr by ELISA
RBL-2H3 [3] = assay: Anti-inflammatory activity in DNP-IgE-stimulated rat RBL2H3 cells assessed as reduction of IL4 secretion at >20 nM pretreated for 10 mins followed by DNP-HSA stimulation measured after 1 hr by ELISA; type: functional, cell-based
How it was run: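 RBL-2H3 cells, 2.5 × 10^4/well, cultured overnight, then sensitised 2 h with 50 ng/mL anti-DNP IgE in DMEM/10% FBS at 37 °C, 5% CO2. After washing, drug added in DMF (0.05% final). After 10 min, challenged with DNP-HSA (50 ng/mL final) for 1 h. Supernatant rat IL-4 measured by ELISA on Luminex multiplex system. Mean ± SEM, n = 3.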

RBL-2H3 [4] = assay: Cytotoxicity against rat RBL2H3 cells assessed as inhibition of cell proliferation at >5 nM after 24 hrs by CCK8 assay; type: cell-based; conditions: rbl-2h3, 24 h
RBL-2H3 [5] = assay: Cytotoxicity against rat RBL2H3 cells assessed as inhibition of cell proliferation at >40 nM after 24 hrs by CCK8 assay; type: cell-based; conditions: rbl-2h3, 24 h; how it was run: as §1
RBL-2H3 [6] = assay: Anti-inflammatory activity in DNP-IgE-stimulated rat RBL2H3 cells assessed as reduction of IL4 secretion at >2000 nM pretreated for 10 mins followed by DNP-HSA stimulation measured after 1 hr by ELISA; type: functional, cell-based
How it was run: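 RBL-2H3 cells (2.5 × 10^4/well, cultured overnight in DMEM + 10% FBS, penicillin/streptomycin, 37 °C, 5% CO2) sensitized 2 h with 50 ng/mL anti-DNP IgE, washed, then drug in DMF (0.05% final) added 10 min before DNP-HSA (50 ng/mL final); IL-4 in supernatant after 1 h by rat IL-4 ELISA/Luminex. IC50 from dose–response curves.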

| SMILES | Activity (RBL-2H3 [1]) | IC50 (RBL-2H3 [2]) [µM] | Activity (RBL-2H3 [3]) | Activity (RBL-2H3 [4]) | further results |
| --- | --- | --- | --- | --- | --- |
| COc1ccnc(C(=O)N[C@H]2COC(=O)[C@H](Cc3ccccc3)[C@@H](OC(=O)CC(C)C)[C@H](C)OC2=O)c1O | Non-Toxic | 4.39 |  |  |  |
| CCCCC[C@H]1C(=O)O[C@H](C)[C@H](NC(=O)c2cccc(NC=O)c2O)C(=O)O[C@@H](C)[C@@H]1OC(=O)CC(C)C |  |  | Active | Toxic |  |
| CC(C)C(=O)O[C@H]1[C@H](C)OC(=O)[C@@H](NC(=O)c2cccc(NC=O)c2O)[C@@H](C)OC(=O)[C@@H]1Cc1ccccc1 [SPLENOCIN B] |  |  | Active |  | Activity (RBL-2H3 [5]): Toxic |
| CCCCCC[C@H]1C(=O)O[C@H](C)[C@H](NC(=O)c2cccc(NC=O)c2O)C(=O)O[C@@H](C)[C@@H]1OC(=O)CC(C)C [ANTIMYCIN A] |  |  | Active | Toxic |  |
| COc1ccnc(C(=O)N[C@H]2COC(=O)[C@H](Cc3ccccc3)[C@@H](OC(=O)C(C)C)[C@H](C)OC2=O)c1O | Non-Toxic | 1.38 |  |  | Activity (RBL-2H3 [6]): Active |
| CC(C)C(=O)O[C@H]1[C@H](C)OC(=O)[C@@H](NC(=O)c2cccc(NC=O)c2O)COC(=O)[C@@H]1Cc1ccccc1 | Non-Toxic | 0.0413 |  |  |  |
| CCCC[C@H]1C(=O)OC[C@H](NC(=O)c2nccc(OC)c2O)C(=O)O[C@@H](C)[C@@H]1OC(=O)C(C)C | Non-Toxic |  |  |  |  |
| CCC[C@H]1C(=O)O[C@H](C)[C@H](NC(=O)c2cccc(NC=O)c2O)C(=O)O[C@@H](C)[C@@H]1OC(=O)CC(C)C |  |  | Active | Toxic |  |
| CCCC[C@H]1C(=O)O[C@H](C)[C@H](NC(=O)c2cccc(NC=O)c2O)C(=O)O[C@@H](C)[C@@H]1OC(=O)CC(C)C [ANTIMYCIN A3] |  |  | Active | Toxic |  |
